“And” between values parts separate entries of the source, which are not always exact repeats. Equal entries are not always repeated. Where two headings read alike, the source gives them in different places. Values belong to the molecule of their own block, whether it stands above or below them.
Key:
[1] = tested on: tau; conditions: 2-week treatment, ventral horn spinal motoneurons and hippocampal CA3 mossy fibers, tau × amyloid precursor protein mice; cited from earlier work
[2] = tested on: pSer9-GSK3β; conditions: cortex of CD1 mice; cited from earlier work
[3] = tested on: pSer9-GSK3β; conditions: Tg2576 (APP) AD-transgenic mice; cited from earlier work
[4] = Plasma and brain exposure after 5-month repeated oral; format: in vivo, mouse; conditions: for Brain/plasma AUC(0–24 h) ratio / AUC(0–24 h) / Cmax/Cmin ratio / Cmin / Cmax: 5 months; for 0.002%/0.00067% AUC(0–24 h) ratio: 5 months in diet
Procedure, shortened: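 Male WT mice received the test compound in diet (0.00067% or 0.002%) for 5 months. Blood was taken from the mandibular vein of awake mice into lithium heparin and centrifuged at 1500–2000g for 10 min at 4°C; plasma was stored at −80°C. Pons/cerebellum was dissected. Samples spanned 24 h; analytes were acetonitrile-precipitated and measured by LC-MS/MS.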

[5] = tested on: THY-Tau22 mice; test: Shape and spatial object recognition test; format: in vivo, mouse; conditions: for recognition index, shape episodic memory: Fig. 2A; for recognition index, shape episodic memory / recognition index, spatial episodic memory: means ± SEM; for recognition index, spatial episodic memory: Fig. 2B
Procedure, shortened: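 Individually housed male THY-Tau22 and WT littermates (enriched environment, reverse light/dark cycle) received diet dosing from age 2 months for 4 or 6 months. Object recognition used a 59 × 59 × 30 cm PVC open field (black walls, white floor) with an overhead camera. Washout groups were tested for shape at 10 d and spatial memory at 17 d after cessation. Recognition index is reported as mean ± SEM.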

[6] = tested on: tau protein; format: in vivo, mouse; conditions: for change in tau phosphorylation at Ser199/202-Thr205 (AT8 signal): 6 months in diet, not significant
Procedure, shortened: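 Cortex or hippocampus from THY-Tau22 mice given diet dosing for 6 months was homogenized in RIPA buffer (pH 7.5) with protease inhibitors, 1 μM okadaic acid and 100 mM NaF, then centrifuged at 16,000g for 10 min at 4°C. Protein (5 or 20 μg) was run on 4–12% Bis-Tris gels, transferred to PVDF and blocked in 5% milk. Primary antibodies were applied overnight at 4°C. Values are relative, n = 7–9/group.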

[7] = tested on: Ser9-GSK3β; test: Western blot of Ser9-GSK3β in hippocampus; format: in vivo, mouse; conditions: 2-week treatment, 0.002% and 0.02% in drinking water, THY-Tau22 mice
[8] = tested on: AT8 (pSer199/202-Thr205) tau; test: AT8 immunostaining, quantitative image analysis; format: in vivo, mouse; conditions: 6 months, cortex
Procedure, shortened: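 Male THY-Tau22 mice received the test compound in diet (0.0002%, 0.002% or 0.02%) for 6 months from age 2 months. Hemibrains were immersion-postfixed 7 days at 4°C in 4% formaldehyde, and 20 μm serial sagittal cryostat sections were cut. AT8 immunostaining was quantified by virtual-slide scanning image analysis as mean positive cell bodies count. Dunnett tests were run on log-transformed data, n = 9 mice/group.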

[9] = tested on: neurofibrillary tangles; test: Neurofibrillary tangles, Gallyas silver staining; format: in vivo, mouse; conditions: 6 months
[10] = tested on: MIP-1α; test: Hippocampal mRNA expression, quantitative real-time RT-PCR; format: in vivo, mouse; conditions: 6 months, hippocampus
[11] = tested on: GFAP; test: as above; format: in vivo, mouse; conditions: 6 months in diet, hippocampus, THY-Tau22
[12] = tested on: cystatin F; test: as above; format: in vivo, mouse; conditions: 6 months in diet, hippocampus, THY-Tau22
[13] = tested on: APPxPS1 transgenic mice; test: Object recognition test in APPxPS1 transgenic mice; format: in vivo, mouse; conditions: data not shown
[14] = tested on: rats; conditions: object recognition test, acute treatment; cited from earlier work
[15] = tested on: mice; conditions: object recognition test, acute treatment; cited from earlier work
[16] = tested on: histamine H3-receptor (H3R); conditions: compared with ABT-239; cited from earlier work

Structure (SMILES): C[C@@H]1CCCN1CCc1cc2cc(-c3ccc(C#N)cc3)ccc2o1 [ABT-239]
tau hyperphosphorylation (AT8 site) [1]: decreases tau hyperphosphorylation
levels of pSer9-GSK3β (inactive form of GSK3β) [2]: increased the levels
reduction in hippocampal pSer9-GSK3β levels [3]: reversed the reduction

Brain/plasma AUC(0–24 h) ratio ([4]; 0.00067% in diet): 3.5
AUC(0–24 h) ([4]; 0.00067% in diet, brain): 110 ng·h/g
AUC(0–24 h) ([4]; 0.00067% in diet, plasma): 0.031 µg·h/mL
Cmax/Cmin ratio ([4]; 0.00067% in diet, plasma): 1.4
Cmin ([4]; 0.00067% in diet, plasma): 1.26 ng/mL and 4.83 nM
Cmax/Cmin ratio ([4]; 0.00067% in diet, pons/cerebellum): 1.5
Brain/plasma AUC(0–24 h) ratio ([4]; 0.002% in diet): 3.5
AUC(0–24 h) ([4]; 0.002% in diet, brain): 390 ng·h/g
AUC(0–24 h) ([4]; 0.002% in diet, plasma): 0.11 µg·h/mL
Cmax ([4]; 0.002% in diet, plasma): 0.0248 µM
Cmax/Cmin ratio ([4]; 0.002% in diet, plasma): 2.7
Cmin ([4]; 0.002% in diet, plasma): 2.44 ng/mL and 9.35 nM
Cmax ([4]; 0.002% in diet, plasma, male WT mice): 6.48 ng/mL
Cmax/Cmin ratio ([4]; 0.002% in diet, pons/cerebellum): 2.1
0.002%/0.00067% AUC(0–24 h) ratio ([4]; plasma): 3.5
0.002%/0.00067% AUC(0–24 h) ratio ([4]; pons/cerebellum): 3.5
Structure (SMILES): CN1CCCC1CCNS(=O)(=O)c1ccc2c(c1)CN(CC1CCCCC1)CC2 (centres unmarked) [SAR110894]
deficit in shape episodic memory ([5]; 0.00067% in diet, 4 months, THY-Tau22 mice, confirmatory study, Fig. 2C): no effect
deficit in spatial episodic memory ([5]; 0.00067% in diet, 4 months, THY-Tau22 mice, confirmatory study, Fig. 2D): reduced the deficit
recognition index, shape episodic memory ([5]; 0.002% in diet, THY-Tau22 mice, P = .0010): 64 ± 2%
recognition index, spatial episodic memory ([5]; 0.002% in diet, THY-Tau22 mice, P = .0153): 58 ± 3%
procognitive effect on shape episodic memory after treatment washout ([5]; 0.002% in diet, after 1 week of washout, Fig. 2C): still persisted
procognitive effect on spatial episodic memory after treatment washout ([5]; 0.002% in diet, after 2 weeks of washout, Fig. 2D): still persisted
recognition index, shape episodic memory ([5]; 0.02% in diet, THY-Tau22 mice, P = .0104): 61 ± 3%
recognition index, spatial episodic memory ([5]; 0.02% in diet, THY-Tau22 mice, P = .0002): 60 ± 2%
cognitive deficits in THY-Tau22 mice ([5]; administered during 4 or 6 months starting at the age of 2 months): prevented cognitive deficits
change in tau phosphorylation at pSer214 ([6]; 0.002% in diet, 6 months, cortex, P = .0052): −35%
change in tau phosphorylation at pSer422 ([6]; 0.002% in diet, 6 months, cortex, no effect, P = .3019): −20%
change in tau phosphorylation at pThr181 (AT270 signal) ([6]; 0.002% in diet, 6 months, cortex, no effect, P = .4830): −16%
change in AD2 signal ([6]; 0.002% in diet, 6 months, cortex, second independent Western blot evaluation, P = .0191, Fig. 4F): −37%
change in AD2 signal ([6]; 0.002% in diet, 6 months, cortex, trend, P = .2766, Fig. 4B): −57%
change in total tau (Tau5 signal) ([6]; 0.002% in diet, 6 months, cortex, unchanged, P = .0950): −17%
change in tau phosphorylation at residues 396/404 (AD2 signal) ([6]; 0.002% in diet, 6 months, hippocampus, THY-Tau22, P = .0291): −37%
tau hyperphosphorylation (AD2 or AT8) ([6]; 2-week treatment, 0.002% and 0.02% in drinking water, hippocampus, 5- to 6-month-old THY-Tau22 mice): no effect
change in tau phosphorylation at Ser199/202-Thr205 (AT8 signal) ([6]; cortex, P = .8054, Fig. 4E): −29%
change in tau phosphorylation at Ser199/202-Thr205 (AT8 signal) ([6]; hippocampus, P = .5560, Fig. 4D): −22%
tau hyperphosphorylation (AD2 or AT8 epitopes) ([6]; acute administration 3 and 10 mg/kg orally, cingulate cortex, 3-month-old THY-Tau22 mice, data not shown): no effect
level of Ser9-GSK3β (inactive form of GSK3β) [7]: no effect
decrease in number of AT8-positive neuronal cell bodies ([8]; 0.002% in diet, THY-Tau22, P = .0010): 47%
intensity of AT8 immunostaining within neuronal cell bodies and fibers ([8]; 0.002% in diet, data not shown): marked decrease
decrease in number of AT8-positive neuronal cell bodies ([8]; 0.02% in diet, THY-Tau22, P = .0250): 32%
change in number of NFTs ([9]; 0.002% in diet, cortex, P = .0001): −48%
change in number of NFTs ([9]; 0.002% in diet, hippocampus, P < .0001): −25%
change in number of NFTs ([9]; 0.02% in diet, amygdala, P = .0065): −31%
change in number of NFTs ([9]; 0.02% in diet, cortex, P = .0019): −41%
change in number of NFTs ([9]; 0.02% in diet, hippocampus, P = .0006): −22%
change in expression of MIP-1α ([10]; 0.0002% in diet, THY-Tau22, P = .0087): −35%
change in expression of MIP-1α ([10]; 0.002% in diet, THY-Tau22, P = .0184): −36%
expression of GFAP [11]: no effect
expression of cystatin F [12]: no effect
memory deficits in APPxPS1 transgenic mice [13]: decreased memory deficits
scopolamine-induced memory deficits [14]: prevented the occurrence
memory deficits induced by infusion of Aβ(25–35) [15]: decreased the memory deficits
affinity and selectivity for H3R [16]: higher affinity and selectivity than ABT-239

Reference: publication PMC5651361 (Alzheimer's & Dementia : Translational Research & Clinical …, 2016)
